From ChEMBL document CHEMBL1773060, “Two-step synthesis of novel, bioactive derivatives of the ubiquitous cofactor nicotinamide adenine dinucleotide (NAD)” (J Med Chem, 2011)
pIC50: −log10 of the molar value.

molecular target: T1, NAD-dependent protein deacetylase sirtuin-2 (Homo sapiens, UniProt Q8IXJ6); experiment: Inhibition of human recombinant N-terminally His6-tagged SIRT2 after 4 hrs by homogeneous fluorescent deacetylase assay
T1 sequence (Q8IXJ6 whole entry): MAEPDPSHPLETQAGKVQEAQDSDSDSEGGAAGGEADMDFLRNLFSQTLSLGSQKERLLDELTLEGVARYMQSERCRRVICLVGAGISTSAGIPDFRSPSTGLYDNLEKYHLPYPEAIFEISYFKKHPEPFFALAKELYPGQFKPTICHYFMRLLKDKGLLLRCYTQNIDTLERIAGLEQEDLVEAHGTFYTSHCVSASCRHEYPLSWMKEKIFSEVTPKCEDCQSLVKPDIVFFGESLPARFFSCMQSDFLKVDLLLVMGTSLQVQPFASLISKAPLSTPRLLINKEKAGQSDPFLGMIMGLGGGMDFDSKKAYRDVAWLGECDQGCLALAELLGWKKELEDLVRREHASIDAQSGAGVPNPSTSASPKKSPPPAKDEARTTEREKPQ
Method in brief: (§1)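 Recombinant enzyme incubated with Z-(Ac)Lys-AMC (10.5 μM), NAD (500 μM) and inhibitor added from DMSO stock, 4 h at 37 °C. Enzyme amount set for 10–30% substrate conversion without inhibitor. Trypsin (1 mg/mL) plus nicotinamide (8 mM) added, 20 min at 37 °C. Fluorescence read at ex 390/em 460 nm. Inhibition calculated from remaining substrate versus no-inhibitor control. Run at least in duplicate.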

Row | SMILES | pIC50
1 | COc1ccc(-c2nc3c(N)ncnc3n2[C@@H]2O[C@H](COP(=O)(O)OP(=O)([O-])OC[C@H]3O[C@@H]([n+]4cccc(C(N)=O)c4)[C@H](O)[C@@H]3O)[C@@H](O)[C@H]2O)cc1 | 4.37
2 | Nc1ncnc2c1nc(-c1ccccc1)n2[C@@H]1O[C@H](COP(=O)(O)O)[C@@H](O)[C@H]1O | 4.54
3 | Cc1ccc(-c2nc3c(N)ncnc3n2[C@@H]2O[C@H](COP(=O)(O)OP(=O)([O-])OC[C@H]3O[C@@H]([n+]4cccc(C(N)=O)c4)[C@H](O)[C@@H]3O)[C@@H](O)[C@H]2O)cc1 | 4.28

Further lines, results first:

Row | pIC50 | SMILES
4 | 4.55 | NC(=O)c1ccc[n+]([C@@H]2O[C@H](COP(=O)([O-])OP(=O)(O)OC[C@H]3O[C@@H](n4c(Br)nc5c(N)ncnc54)[C@H](O)[C@@H]3O)[C@@H](O)[C@H]2O)c1
5 | 4.46 | NC(=O)c1ccc[n+]([C@@H]2O[C@H](COP(=O)([O-])OP(=O)(O)OC[C@H]3O[C@@H](n4c(-c5ccc(Cl)cc5)nc5c(N)ncnc54)[C@H](O)[C@@H]3O)[C@@H](O)[C@H]2O)c1
6 | 3.91 | NC(=O)c1ccc[n+]([C@@H]2O[C@H](COP(=O)([O-])OP(=O)(O)OC[C@H]3O[C@@H](n4c(-c5ccccc5)nc5c(N)ncnc54)[C@H](O)[C@@H]3O)[C@@H](O)[C@H]2O)c1

molecular target: T2, NAD-dependent protein deacetylase sirtuin-1 (Homo sapiens, UniProt Q96EB6); experiment: Inhibition of human recombinant GST-tagged SIRT1 after 4 hrs by homogeneous fluorescent deacetylase assay; method in brief: as §1
T2 sequence (Q96EB6 whole entry): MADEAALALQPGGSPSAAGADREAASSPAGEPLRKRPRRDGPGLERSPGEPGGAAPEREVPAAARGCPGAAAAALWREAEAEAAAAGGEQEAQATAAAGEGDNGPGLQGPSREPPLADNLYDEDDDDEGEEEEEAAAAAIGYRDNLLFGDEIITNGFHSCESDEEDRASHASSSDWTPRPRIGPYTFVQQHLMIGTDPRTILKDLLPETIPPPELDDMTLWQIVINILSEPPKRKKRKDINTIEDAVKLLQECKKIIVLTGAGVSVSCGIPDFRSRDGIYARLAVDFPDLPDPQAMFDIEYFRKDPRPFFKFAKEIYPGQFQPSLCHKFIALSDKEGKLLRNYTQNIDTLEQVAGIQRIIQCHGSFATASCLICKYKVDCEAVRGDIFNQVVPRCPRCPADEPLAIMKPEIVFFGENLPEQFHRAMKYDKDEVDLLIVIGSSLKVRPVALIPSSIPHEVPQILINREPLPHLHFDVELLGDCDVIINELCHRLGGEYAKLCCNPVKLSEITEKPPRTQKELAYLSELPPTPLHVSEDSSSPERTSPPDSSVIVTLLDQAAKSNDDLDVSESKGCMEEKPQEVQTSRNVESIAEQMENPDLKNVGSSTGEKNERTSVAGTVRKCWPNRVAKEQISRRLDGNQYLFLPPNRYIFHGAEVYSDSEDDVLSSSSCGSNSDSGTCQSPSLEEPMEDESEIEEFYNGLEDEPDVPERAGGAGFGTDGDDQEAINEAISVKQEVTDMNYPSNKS

Row | pIC50 | SMILES
7 | 4.51 | Nc1ncnc2c1nc(-c1ccccc1)n2[C@@H]1O[C@H](COP(=O)(O)O)[C@@H](O)[C@H]1O
